A selection: hits, their analogues and other compounds. The true share with any hit is near 2.6%.
Exocytosis inh: lytic granule exocytosis inhibition; AID 651702; inhibition, % at 10 µM; TALL-104 LAMP-1 surface exposure, flow cytometry; cells stimulated with thapsigargin and PMA; 0.66% of 360,000 active;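 active = inhibition above about 55%, limit read from the data; inconclusive = no clear call, values can overlap the other calls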
MC4R antagonist: human MC4R antagonism in cAMP assay; P32245; MC4R-expressing cells, MTII-stimulated cAMP, LANCE TR-FRET; inhibition, % at 6.5 µM; 0.48% of 360,000 active;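 active = inhibition above its plate's cutoff, the mean of tested wells on that plate plus 3 SD, cut at about 29% in these data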;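 note: 0% = Melanotan II alone and 100% = Melanotan II plus saturating MCL0020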
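Assay system: U2OS-MC4R stable cell line; Also added: Melanotan II; Technique: Eu-cAMP/anti-cAMP TR-FRET, emission 671 nm; Times: 30-min compound, 1-h challenge, 1-h detection, room temperature.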
ABCB6 inh MLPCN: inhibitors of human ABC transporter ABCB6 | K562-ABCB6 porphyrin accumulation, flow cytometry, 1 h; stronger effect = lower value | fluorescence ratio to DMSO, % at 10 µM | 0.19% of 360,000 active;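 active = fluorescence ratio to DMSO below 75%, the collection mean minus 3 SD; inconclusive = too few cells collected in the well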;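 note: signal is porphyrin accumulated inside mitochondria; 100% equals median channel fluorescence of DMSO control wells; lower ratio means ABCB6 inhibition with less porphyrin fluorescence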
Target sequence (Q9NP58 whole entry, looked up): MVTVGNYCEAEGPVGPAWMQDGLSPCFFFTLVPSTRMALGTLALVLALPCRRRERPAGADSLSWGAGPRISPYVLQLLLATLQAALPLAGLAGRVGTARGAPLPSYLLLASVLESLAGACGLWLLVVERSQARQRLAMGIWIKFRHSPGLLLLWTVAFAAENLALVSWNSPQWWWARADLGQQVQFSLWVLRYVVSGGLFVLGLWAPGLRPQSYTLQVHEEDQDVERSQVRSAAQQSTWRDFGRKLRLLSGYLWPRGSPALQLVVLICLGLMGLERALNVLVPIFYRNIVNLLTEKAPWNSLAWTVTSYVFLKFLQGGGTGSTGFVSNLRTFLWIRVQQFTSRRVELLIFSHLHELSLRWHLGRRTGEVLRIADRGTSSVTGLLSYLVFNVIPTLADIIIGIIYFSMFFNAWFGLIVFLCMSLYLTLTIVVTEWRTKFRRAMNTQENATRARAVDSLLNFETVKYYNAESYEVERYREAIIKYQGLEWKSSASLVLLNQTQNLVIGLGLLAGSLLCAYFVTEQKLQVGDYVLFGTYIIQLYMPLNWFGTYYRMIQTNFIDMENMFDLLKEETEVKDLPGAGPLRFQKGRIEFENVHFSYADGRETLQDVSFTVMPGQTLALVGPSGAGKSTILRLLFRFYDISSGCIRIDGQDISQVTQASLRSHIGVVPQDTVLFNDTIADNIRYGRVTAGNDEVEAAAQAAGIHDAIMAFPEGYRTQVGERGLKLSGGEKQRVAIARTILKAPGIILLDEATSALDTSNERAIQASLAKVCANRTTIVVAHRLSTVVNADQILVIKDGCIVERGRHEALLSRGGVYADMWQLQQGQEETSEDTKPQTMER
hiPSC survival: hiPSC single-cell survival enhancement; ATPlite luminescence; 100% = ROCK inhibitor wells, 0% = DMSO; survival enhancement, % at 20 µM; 0.044% of 360,000 active; AID 602274; in the data active = survival enhancement above about 18%;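 note: cells exposed to compounds for 16 hours before the ATP read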
TbMetRS inhib: blocks T. brucei methionyl-tRNA synthetase activity; purified T. brucei MetRS, ATP depletion, Kinase-Glo luminescence; inhibition, % at 11.9 µM; 0.4% of 360,000 active; AID 624268;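 active = inhibition above a per-plate cutoff of the control wells' mean inhibition plus 3 SD, cut at about 5.5% in these data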;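 note: 0% = DMSO wells median and 100% = median of wells with control inhibitor compound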
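Dosing: 11.9 µM single point; system: parasite MetRS enzyme; technique: luminescence of leftover ATP; times: 15 min enzyme-compound preincubation, 2 h reaction, 10 min detection, 25 °C; replicates: each compound tested once; read-out basis: percent inhibition relative to median high and low control wells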
MC4R barr agon: agonists of human melanocortin 4 receptor (MC4R) beta-arrestin; activation, % at 8.9 µM; AID 540308; 0.98% of 360,000 active; P32245; U2OS MC4R beta-arrestin complementation, luminescence; percent of melanotan II response, DMSO zero;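 active = activation above a per-plate cutoff, the mean activation of sample wells on that plate plus 3 SD, cut at about 8% in these data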
TbMetRS confirm: confirmation of Trypanosoma brucei MetRS inhibitors; AID 624412; T. brucei MetRS enzyme, luminescence (ATP depletion); inhibition, % at 11.9 µM; shares compounds with TbMetRS inhib; 93% of 1,400 active; in the data active = inhibition above about 7%
Jurkat tox: Jurkat T cell cytotoxicity for MetRS hits. shares compounds with TbMetRS inhib. Jurkat cells viability, ATP luminescence. inhibition, % at 8.3 µM. 12% of 1,400 active. AID 624413; in the data active = inhibition above about 15%;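 note: 0% = vehicle and 100% = reference inhibitor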
Tb MetRS inh FP: inhibits T. brucei methionyl tRNA synthetase in orthogonal FP test; AID 651607; shares compounds with TbMetRS inhib; purified T. brucei MetRS, fluorescence polarization; inhibition, % at 11.9 µM; 44% of 1,400 active; in the data active = inhibition above about 17%;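 note: 0% = vehicle wells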
Numbers without * were called inactive; ? = inconclusive; . = no result shown.

SMILES	Exocytosis inh	MC4R antagonist	ABCB6 inh MLPCN	hiPSC survival	TbMetRS inhib	MC4R barr agon	TbMetRS confirm	Jurkat tox	Tb MetRS inh FP
CCOC(=O)c1c(-c2ccccc2)csc1NC(=O)CSc1ccccc1	0.7	19.6	102.0	0.5	-0.6	0.0	.	.	.
CCCC(=O)OCC(=O)Nc1ccccc1Sc1ccccc1	-4.9	18.8	104.0	3.3	-0.3	-1.2	.	.	.
C[C@H](O)[C@@H]1C(=O)N2CCc3c([nH]c4ccccc34)[C@@H]2C[C@@H]1N(C)C(=O)Nc1cc(Cl)cc(Cl)c1	-3.2	7.2	97.0	1.9	71.2*	-0.2	90.6*	17.9*	70.5*
Cc1cc(NS(=O)(=O)c2ccc(NC(=O)Nc3ccccc3)cc2)no1	3.2	1.9	92.0	3.3	8.4*	-1.0	16.1*	5.2	-4.0
COc1ccc(CNC(=O)Nc2ccc3c(c2)N(C)C(=O)CS3)cc1	-0.3	1.5	104.0	1.4	-0.2	-2.0	.	.	.
COCCN(C(=O)COC(=O)c1c(C)nn(-c2ccccc2)c1C)c1c(N)n(Cc2ccccc2)c(=O)[nH]c1=O	-1.4	11.5	100.0	-0.3	-0.1	-0.7	.	.	.
Cc1ccc(C)c(OCCC(=O)Nc2cccc(S(=O)(=O)NC3=NCCCCC3)c2)c1	5.7	3.5	101.0	-0.4	7.0*	-0.4	22.3*	5.6	18.5*
COc1ccc(S(=O)(=O)NNC(=O)c2cc3cc4ccccc4nc3s2)cc1	0.1	-0.2	91.0	2.0	5.8*	-1.1	14.1*	-3.3	14.3
Oc1ccc(Br)cc1CNc1cnc2ccccc2c1	5.5	6.4	102.0	0.1	10.8*	4.5	15.4*	40.2*	0.5
Cc1ccc2[nH]c3c(N4CCc5ccccc5C4)ncnc3c2c1	31.7	7.2	101.0	1.8	11.6*	-0.5	5.0	46.9*	8.7
O=C(CCCc1c[nH]c2ccccc12)NCC1COc2ccccc2O1 (centres undefined)	-2.7	2.9	92.0	-0.7	-0.8	-2.8	.	.	.
CCSc1nc2ccccc2c(=O)n1C1CCOC(C)(C)C1 (centres undefined)	0.8	9.2	96.0	3.9	1.2	0.8	.	.	.
Cc1ccccc1OCC(=O)Nc1ccccc1-c1ccccc1NC(=O)COc1ccccc1C	-2.6	8.7	101.0	0.3	-0.9	-0.4	.	.	.
Nc1ncnc2nc(SCc3ccc(Cl)cc3Cl)[nH]c12	-2.6	1.6	100.0	2.9	12.5*	-1.2	32.4*	15.5*	12.4
CSc1cccc(NC(=O)Cn2cnc(S(=O)(=O)N3CCCC3)c2)c1	-1.0	-7.1	99.0	-0.1	8.6*	-0.9	19.5*	4.0	4.2
CNCc1ccccc1Sc1cccc(O)c1	0.6	-9.2	96.0	0.0	-1.1	-0.5	.	.	.
CC1CCCCN1CCCNC(=O)Cn1c(=O)c2cccn2c2ccccc21 (centres undefined)	-1.6	15.1	110.0	-0.5	-0.2	0.3	.	.	.
CC(NC(=O)Nc1ccc(F)cc1F)c1ccncc1 (centres undefined)	-0.8	14.1	100.0	-1.6	-0.2	-0.1	.	.	.
COc1ccc(CN(C(=O)c2ccc(-c3ccccc3)[nH]2)C(C(=O)NC(C)(C)C)c2ccncc2)cc1 (centres undefined)	-2.2	1.3	95.0	-0.8	76.2*	-3.5	33.5*	7.7	15.9
CC(=O)c1nn(-c2cccc(Br)c2)cc1C(=O)c1ccc2ccccc2c1	-0.8	13.2	98.0	-0.7	-0.7	4.1	.	.	.
OC(c1ccc(Cl)c(F)c1)c1ncc(-c2ccc(Cl)cc2)[nH]1 (centres undefined)	5.0	2.5	97.0	-2.1	5.8*	3.0	41.4*	7.8	16.6
COc1ccccc1NC(=O)c1ccc(-n2ccnc2)c([N+](=O)[O-])c1	-10.7	8.9	97.0	-0.6	8.8*	3.4	26.7*	14.9	22.4*
Fc1ccc2[nH]c3c(NCCN4CCOCC4)ncnc3c2c1	-1.6	3.7	103.0	1.6	26.8*	-1.2	46.7*	13.9	19.7*
CN(C)S(=O)(=O)c1ccc(C(=O)N2CCN(S(=O)(=O)c3ccc4c(c3)OCCO4)CC2)cc1	-1.6	8.2	96.0	-1.3	-0.2	-0.8	.	.	.
CC1(C(=O)NS(=O)(=O)c2ccc(C#N)cc2)CCN1C(=O)Cc1ccc(Cl)cc1Cl (centres undefined)	-2.3	5.8	101.0	1.9	0.1	1.1	.	.	.
SMILES	Exocytosis inh	MC4R antagonist	ABCB6 inh MLPCN	hiPSC survival	TbMetRS inhib	MC4R barr agon	TbMetRS confirm	Jurkat tox	Tb MetRS inh FP
O=C(O)c1cc(NC(=O)c2cccc(C(=O)Nc3cc(C(=O)O)cc(C(=O)O)c3)c2)cc(C(=O)O)c1	-1.9	9.6	102.0	-0.4	0.2	-0.4	.	.	.
COc1ccc(-c2noc([C@@H]3O[C@H](CO)[C@H](O)[C@H](O)[C@H]3O)n2)cc1OC	-4.1	4.2	93.0	13.3	7.5*	1.4	2.9	-7.2	5.7
O=C(NCCc1nc2ccccc2[nH]1)/C(=C/c1ccc(F)cc1)NC(=O)c1ccco1	1.5	13.3	98.0	-0.2	3.4	-0.8	.	.	.
Cc1nc(C)n(CCNS(=O)(=O)c2ccc(C)c(C)c2)n1	-1.7	1.2	98.0	-0.1	-0.3	-0.3	.	.	.
O=C(CCCNC(=O)c1ccc(Cl)cc1)Nc1ccc(Br)cc1	-11.2	-0.9	93.0	-0.5	9.1*	-0.1	60.4*	5.9	43.1*
O=C(Cn1cnc2ccccc21)Nc1cc(C(F)(F)F)ccc1N1CCOCC1	-3.5	6.9	91.0	1.1	27.2*	0.4	43.5*	-1.9	23.5*
CSCc1ccc(C(=O)NCc2ccc(C)cc2)cc1	4.4	10.6	97.0	-0.4	0.3	-1.4	.	.	.
Cc1ccc(N(C(=O)CNC(=O)c2ccco2)C(C(=O)NC2CCCC2)c2ccncc2)cc1F (centres undefined)	-6.3	-4.6	94.0	-0.4	-0.3	0.1	.	.	.
COc1ccc(CNC(=O)C2CCN(C(=O)Cc3ccccc3)CC2)cc1	7.9	8.7	98.0	-0.6	-0.6	-1.6	.	.	.
CCOC(=O)CSc1ccc(-c2nc3ccccc3[nH]2)cn1	-1.4	-3.4	85.0	4.5	9.2*	-0.6	18.8*	8.5	11.4
CCO/C=N/Nc1nc(C(F)(F)F)nc2c1cnn2Cc1ccccc1	-2.2	4.8	97.0	-0.4	-1.3	1.6	.	.	.
CN(Cc1cc(Cl)cc(Cl)c1)[C@H]1C[C@H]2c3[nH]c4ccccc4c3CCN2C(=O)[C@H]1CO	-5.5	1.2	94.0	-1.4	62.5*	4.2	105.5*	-2.9	86.4*
